Source: article PMC8711093 (Nature, 2021)
Where a chain is given by its changes, count along the chain named. “Also recorded” adds a separate entry of the source.

Assays:
dorsal horn neurons = assay: Spinal cord slice electrophysiology; assay type: cell-based, rat; conditions: for increase in eEPSC amplitude from baseline: reversal of the ADO tone; for sEPSC frequency and amplitude: nerve-injured rats, superfusion, reversed by DPCPX, n=8
In short: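 Parasagittal lumbar cord slices (340 μm) from PNL and sham Sprague-Dawley rats, 9-15 weeks, cut in ice-cold sucrose ACSF and superfused at 2 ml/min, 34°C. Whole-cell voltage clamp at −70 mV in lamina I-II neurons; Cs-based internal with QX-314. eEPSCs evoked by dorsal root stimulation (C and A fibre) with gabazine 10 μM and strychnine 0.5 μM. Test compound superfused after stable baseline, then 1 μM DPCPX.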

nerve-injured rats [1] = assay: Conditioned place preference; assay type: in vivo, rat; conditions: intrathecal; for time spent in the drug paired chamber: nerve-injured rats, n=8
In short: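 Male and female Sprague-Dawley rats, 10-16 weeks, with partial sciatic nerve ligation and lumbar intrathecal catheters. Three-chamber box; pre-conditioning began 10 days post-surgery, excluding rats spending >80% of time in one chamber. Vehicle (DMSO/saline 60:40 or saline) was paired with one chamber in the morning and intrathecal drug with the opposite chamber 4 h later, counterbalanced. Rats were recorded 15 min with free access 20 h later; n = 8/group; morphine positive control.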

rats = assay: Rotarod; assay type: in vivo, rat
[2] = biological target: T1, human A1R expressed in CHO cells (Homo sapiens, UniProt P30542); assay type: cell-based
T1 sequence (P30542 1-326): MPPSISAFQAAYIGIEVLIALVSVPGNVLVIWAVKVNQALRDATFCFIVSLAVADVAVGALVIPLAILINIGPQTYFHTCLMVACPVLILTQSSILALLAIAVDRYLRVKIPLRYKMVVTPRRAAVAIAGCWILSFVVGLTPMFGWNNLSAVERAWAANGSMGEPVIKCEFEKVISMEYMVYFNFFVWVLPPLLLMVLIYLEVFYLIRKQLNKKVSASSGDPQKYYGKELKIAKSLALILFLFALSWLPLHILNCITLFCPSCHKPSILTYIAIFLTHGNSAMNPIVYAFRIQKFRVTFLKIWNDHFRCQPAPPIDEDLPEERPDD
In short: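 FlpIN-CHO cells stably expressing WT A1R, grown in DMEM with 20 mM HEPES, 5% FBS and hygromycin B; seeded at 20,000 cells/well overnight. At 37°C in HEPES-buffered saline with rolipram, pH 7.45: 30 min preincubation, 10 min test compound, then 3 μM forskolin ± increasing ADO for 30 min. Stopped with ice-cold ethanol; cAMP expressed as % of forskolin response.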

nerve-injured rats [3] = assay type: in vivo, rat; conditions: intrathecal
In short: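 Sciatic nerve partially ligated (one third to one half) under isoflurane; allodynia confirmed at day 14. Intrathecal catheters placed at day 12 in male and female Sprague-Dawley rats, 9-14 weeks. After baseline, blinded 10 μL dose (DMSO/saline 60:40) plus 25 μL saline flush. Von Frey filaments 0.52-14.8 g, up-down method, over a time course, including 1 h post-dose. n = 8-10; catheter placement checked with lignocaine.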

[4] = Stability in human plasma; assay type: in vitro ADME
Stability in rat plasma = assay type: in vitro ADME
rat atrial beat rate = assay: Isolated rat atrial experiments; conditions: isolated rat atria, concentration-response
mutant A1R [5] = biological target: T2, mutant A1R (Homo sapiens, UniProt P30542, F275V); assay type: binding; conditions: F275^7.40V
T2 sequence (P30542 1-326 F275V): T1 sequence (P30542 1-326) with F275V

mutant A1R [6] = biological target: T3, mutant A1R (Homo sapiens, UniProt P30542, L242A/L245A); assay type: binding; conditions: alanine mutation of both L242^6.43 and L245^6.46
T3 sequence (P30542 1-326 L242A/L245A): T1 sequence (P30542 1-326) with L242A, L245A

mutant A1R [7] = biological target: T4, mutant A1R (Homo sapiens, UniProt P30542, L276A); assay type: binding; conditions: L276^7.41A
T4 sequence (P30542 1-326 L276A): T1 sequence (P30542 1-326) with L276A

mutant A1R [8] = biological target: T5, mutant A1R (Homo sapiens, UniProt P30542, M283V); assay type: binding; conditions: M283^7.48V
T5 sequence (P30542 1-326 M283V): T1 sequence (P30542 1-326) with M283V

mutant A1R [9] = biological target: T6, mutant A1R (Homo sapiens, UniProt P30542, S246A); assay type: binding; conditions: S246^6.47A
T6 sequence (P30542 1-326 S246A): T1 sequence (P30542 1-326) with S246A

mutant A1R [10] = assay type: binding, human; conditions: bulkier side chains at position 7.44 (G279^7.44)
[11] = biological target: T7, A1R alone reconstituted in rHDL (Homo sapiens, UniProt P30542); assay: [3H]DPCPX dissociation at A1R-rHDL particles, absence of G protein; assay type: binding; conditions: 30 μM MIPS521, SLV320 isotopic dilution
T7 sequence (P30542 1-326): T1 sequence (P30542 1-326)
In short: (§1)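 Purified A1R reconstituted into MSP1D1 nanodiscs (POPC:POPG 3:2; molar ratio 1:10:800) for 1 h at 4°C, then Bio-beads overnight; empty discs removed on anti-Flag resin. Particles ± Gi2 heterotrimer (1:50 molar) were equilibrated 1 h with 2 nM [3H]DPCPX ± 30 μM test compound. Dissociation started with excess SLV320, filtered on GF/C and counted. Fitted to mono-exponential decay; n = 3-5, duplicate.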

[12] = biological target: A1R-rHDL particles with Gi2 heterotrimeric protein (Homo sapiens, UniProt P30542); assay: [3H]DPCPX dissociation at A1R-rHDL particles with saturating Gi2; assay type: binding; conditions: 30 μM MIPS521; saturating concentration of Gi2; SLV320 isotopic dilution
In short: as §1

[13] = intrathecal, compared to vehicle controls, n=3-4
[14] = operational model, ADO, 3 μM forskolin

Sequence of A1R-rHDL particles with Gi2 heterotrimeric protein (P62873 whole entry, one chain of several): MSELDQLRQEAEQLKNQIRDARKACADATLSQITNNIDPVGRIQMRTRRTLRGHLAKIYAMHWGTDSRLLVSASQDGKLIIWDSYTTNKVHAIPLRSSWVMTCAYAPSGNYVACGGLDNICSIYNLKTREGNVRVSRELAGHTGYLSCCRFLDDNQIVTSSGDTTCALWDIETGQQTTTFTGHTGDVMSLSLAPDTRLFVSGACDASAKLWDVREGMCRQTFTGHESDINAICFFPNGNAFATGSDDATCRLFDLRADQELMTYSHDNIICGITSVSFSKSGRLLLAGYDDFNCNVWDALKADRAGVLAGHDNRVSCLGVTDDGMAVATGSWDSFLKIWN
Sequence of A1R-rHDL particles with Gi2 heterotrimeric protein (P59768 2-68, one chain of several, further chain): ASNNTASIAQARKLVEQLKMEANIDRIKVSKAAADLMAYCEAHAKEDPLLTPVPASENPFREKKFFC
Sequence of A1R-rHDL particles with Gi2 heterotrimeric protein (P04899 2-355, one chain of several, further chain): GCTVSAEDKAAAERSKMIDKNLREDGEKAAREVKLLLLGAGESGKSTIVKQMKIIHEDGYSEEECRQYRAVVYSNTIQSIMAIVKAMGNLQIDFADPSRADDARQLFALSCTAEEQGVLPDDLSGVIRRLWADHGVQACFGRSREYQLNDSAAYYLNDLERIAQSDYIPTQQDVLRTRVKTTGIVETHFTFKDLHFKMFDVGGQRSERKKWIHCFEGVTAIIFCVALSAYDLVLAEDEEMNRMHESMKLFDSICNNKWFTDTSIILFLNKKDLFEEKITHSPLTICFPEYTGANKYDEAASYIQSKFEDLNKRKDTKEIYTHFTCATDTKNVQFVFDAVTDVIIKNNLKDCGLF

CCCn1c(=O)c2[nH]c(C3CCCC3)nc2n(CCC)c1=O [DPCPX, reference compound]
increase in eEPSC amplitude from baseline (dorsal horn neurons; nerve-injured animals): 19.7 ± 6.1% | increase in eEPSC amplitude from baseline (dorsal horn neurons; sham controls): 7.89 ± 2.7%

CN1CC[C@]23c4c5ccc(O)c4O[C@H]2[C@@H](O)C=C[C@H]3[C@H]1C5 [morphine, reference compound]
time spent in the drug paired chamber (nerve-injured rats [1]; 10 μg): increased the time nerve-injured rats spent in the drug paired chamber | rotarod latency to fall / motor function (rats; [13]): reduces rotarod latency to fall

Nc1scc(-c2cccc(C(F)(F)F)c2)c1C(=O)c1ccccc1 [VCP171, (2-amino-4-(3-(trifluoromethyl)phenyl)thiophen-3-yl)(phenyl)methanone]
Kb [2]: 3.16 µM | positive cooperativity with ADO, Log αβ [2, 14]: 0.76 ± 0.25 | sEPSC frequency and amplitude (dorsal horn neurons): reduced | allodynia (paw withdrawal threshold) (nerve-injured rats [3]; 30 μg): small reduction of allodynia | paw withdrawal threshold (nerve-injured rats [3]; 1-10 μg): no effect | spontaneous pain (nerve-injured rats [1]; 30 μg (highest dose)): reduced spontaneous pain | time spent in the drug paired chamber (nerve-injured rats [1]; 30 μg): increased the time nerve-injured rats spent in the drug paired chamber | rotarod latency to fall / motor function (rats; both, Sprague Dawley, rat, in vivo): neither MIPS521 nor VCP171 affected motor function | rotarod latency to fall / motor function (rats; rat, in vivo): not significantly different to vehicle controls | time stable in plasma [4]: at least 4 h | time stable in plasma (Stability in rat plasma): at least 4 h

Nc1scc(-c2cc(C(F)(F)F)cc(C(F)(F)F)c2)c1C(=O)c1ccc(Cl)cc1 [MIPS521]
affinity for the A1R allosteric site, pKB ([2]; operational model of allosterism and agonism, ADO, 3 μM forskolin, n=3): 4.95 ± 0.40 | positive cooperativity with ADO, Log αβ [2, 14]: 1.81 ± 0.53 | direct allosteric agonism / signaling efficacy, Log τB ([2]; operational model, recombinant CHO cells): 0.96 ± 0.34 | sEPSC frequency and amplitude (dorsal horn neurons): reduced | pEC50 for reducing eEPSCs (dorsal horn neurons; spinal cord from nerve-injured animals, n=4-12): 6.9 ± 0.4 | mechanical hyperalgesia (paw withdrawal threshold) (nerve-injured rats [3]; compared with VCP171): reversed the mechanical hyperalgesia at lower concentrations than VCP171 | time spent in the drug paired chamber (nerve-injured rats [1]; 10 μg): increased the time nerve-injured rats spent in the drug paired chamber | spontaneous pain (nerve-injured rats [1]; lower dose than VCP171 (10 μg)): significantly reduced spontaneous pain | rotarod latency to fall / motor function (rats; [13]): neither MIPS521 nor VCP171 affected motor function; also recorded: not significantly different to vehicle controls | effect on rat atrial beat rate (rat atrial beat rate): minimal effect | stability in plasma ([4]; 4-hour incubation period): stable | stability in plasma (Stability in rat plasma; 4-hour incubation period): stable | change in PAM affinity (pKB) vs wild type (mutant A1R [5]): decrease in affinity | change in PAM affinity (pKB) vs wild type (mutant A1R [6]): no effect on affinity | change in binding cooperativity (log α) with NECA vs wild type (mutant A1R [6]): significant decrease in PAM cooperativity | change in PAM affinity (pKB) vs wild type (mutant A1R [7]): significantly decreased MIPS521 affinity | change in PAM affinity (pKB) vs wild type (mutant A1R [8]): significantly reduced the affinity | change in PAM affinity (pKB) vs wild type (mutant A1R [9]): significant decrease in both PAM affinity and cooperativity | change in binding cooperativity (log α) with NECA vs wild type (mutant A1R [9]): significant decrease in both PAM affinity and cooperativity | change in PAM affinity (pKB) vs wild type (mutant A1R [10]): significant loss of both modulator affinity and cooperativity | change in binding cooperativity (log α) with NECA vs wild type (mutant A1R [10]): significant loss of both modulator affinity and cooperativity | effect on dissociation of pre-equilibrated [3H]DPCPX [11]: no effect | effect on dissociation of pre-equilibrated [3H]DPCPX [12]: even more profound retardation
